ChEMBL document CHEMBL4834423, “Discovery of AG-270, a First-in-Class Oral MAT2A Inhibitor for the Treatment of Tumors with Homozygous MTAP Deletion” (J Med Chem, 2021)
≈ marks a conversion by molar mass, not a printed value. Calls of active or inactive are those of the source. The calls are words filed in the database; no cut-off is given here.

How the values were obtained:
[1] = molecular target: T1, S-adenosylmethionine synthase isoform type-2 (Homo sapiens, UniProt P31153); test: Inhibition of recombinant human MAT2A expressed in baculovirus infected Sf9 cells assessed as S-adenosyl methionine production using L-methionine as substrate incubated for 60 mins followed by substrate addition and measured after 60 mins
Target sequence in this assay (P31153 whole entry, canonical isoform): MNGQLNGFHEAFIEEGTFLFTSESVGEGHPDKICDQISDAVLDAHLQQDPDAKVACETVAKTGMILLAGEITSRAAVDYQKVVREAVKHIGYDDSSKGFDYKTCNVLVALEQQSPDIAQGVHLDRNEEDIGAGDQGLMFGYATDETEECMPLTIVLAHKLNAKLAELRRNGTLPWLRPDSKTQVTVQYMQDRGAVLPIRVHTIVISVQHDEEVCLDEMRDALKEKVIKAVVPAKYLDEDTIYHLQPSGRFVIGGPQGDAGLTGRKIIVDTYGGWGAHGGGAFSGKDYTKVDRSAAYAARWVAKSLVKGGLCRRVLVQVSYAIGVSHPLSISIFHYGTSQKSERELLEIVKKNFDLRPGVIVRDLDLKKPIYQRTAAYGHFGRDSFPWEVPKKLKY

[2] = molecular target: T1, S-adenosylmethionine synthase isoform type-2; test: Inhibition of recombinant human MAT2A expressed in baculovirus infected Sf9 cells assessed as S-adenosyl methionine production using L-methionine as substrate incubated for 60 mins followed by substrate addition and measured after 60 mins relative to control; design: concentration or dose not given beside the values
Target sequence in this assay (P31153 whole entry, looked up, canonical isoform): as the sequence (P31153 whole entry, canonical isoform) above

[3] = Stability in human liver microsomes assessed as extraction ratio; format: ADME, Microsome; details: read-out: ERH
[4] = Permeability from apical to basolateral side in human Caco-2 cells; format: ADME, cell-based; details: read-out: permeability
[5] = Plasma protein binding in human by ultracentrifugation; format: ADME, cell-free; details: read-out: PPB (converted)
How it was run: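 Human plasma protein binding was determined by ultracentrifugation.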

[6] = Solubility of compound at pH 2; format: physicochemical; details: buffer
[7] = Cmax in MTAP-null KP4 cells xenografted mouse plasma treated po twice daily; format: ADME, organism-based; design: route oral
How it was run: (§1)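 KP4 MTAP-null xenograft-bearing mice dosed orally twice daily. Cmax was determined in plasma (ng/mL) and tumor (ng/g) after 3 b.i.d. doses.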

[8] = Plasma protein binding in mouse by ultracentrifugation; format: ADME, cell-free; details: read-out: PPB (converted)
[9] = AUC (0 to 12 hrs) in MTAP-null KP4 cells xenografted mouse measured in tumor treated po twice daily; format: ADME, organism-based, Neoplasm; design: time < 12 hr, route oral; details: in vivo
[10] = Cmax in MTAP-null KP4 cells xenografted mouse measured in tumor treated po twice daily; format: ADME, organism-based, Neoplasm; design: route oral; how it was run: as §1
[11] = Efflux ratio of apparent permeability from basolateral side to apical side over apical side to basolateral side in human Caco-2 cells; format: ADME, cell-based
[12] = AUC (0 to 12 hrs) in MTAP-null KP4 cells xenografted mouse plasma treated po twice daily; format: ADME, organism-based; design: time < 12 hr, route oral; details: in vivo
[13] = Solubility of compound at pH 7.4; format: physicochemical; details: buffer
[14] = Protein binding in human plasma assessed as unbound fraction; format: ADME, cell-free
HCT-116 = test: cells; details: Homo sapiens, HCT-116, 96 h
cells = details: Homo sapiens, HCT-116, 72 h
[15] = molecular target: T1, S-adenosylmethionine synthase isoform type-2; test: Binding affinity to MAT2A (unknown origin) by surface plasmon resonance assay
How it was run: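 SPR: His-tagged MAT2A was captured on CM5 chips via covalently coupled penta-anti-His IgG (~16 000 RU), to a capture level of ~7500 RU.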
Target sequence in this assay (P31153 whole entry, canonical isoform): as above

[16] = molecular target: T1, S-adenosylmethionine synthase isoform type-2; test: Inhibition of MAT2A (unknown origin) enzymatic assay
Target sequence in this assay (P31153 whole entry, canonical isoform): as above

Structure (SMILES) | IC50 ([1]; read-out: IC50) [µM] | inhibition [2] | hepatic extraction ratio [3] | other results
Cc1cc(=O)n2nc(-c3cn[nH]c3)c(-c3ccccc3)c2[nH]1 | 50.1 | inactive |  | 
Cc1cc(=O)n2nc(-c3ccccc3)c(-c3ccccn3)c2[nH]1 | 7.1 | 79% |  | 
Cc1[nH]c2c(-c3ccccc3)c(-c3ccccc3)nn2c(=O)c1-c1ccc2ncccc2c1 | 0.097 | 95% | 0.16 | Papp A→B [4]: 6.75 ×10⁻⁶ cm/s; fraction unbound [5]: < 0.001; solubility [6]: 67 µM (≈ 28.7 µg/mL); Cmax [7]: 179 µg/mL; fraction unbound [8]: 0.0003; AUC [9]: 372000 ng·h/g; Cmax [10]: 32300 ng/g; efflux ratio [11]: 6; AUC [12]: 1650000 ng·h/g; solubility [13]: 15 µM (≈ 6.43 µg/mL); fraction unbound [14]: 0.0003
COc1ccc(-c2c(Nc3ccon3)[nH]c3c(C4=CCCCC4)c(-c4ccccc4)nn3c2=O)cc1 | 0.01 | 94% | 0.11 | IC50 (HCT-116): 0.812 µM; IC50 (cells): 0.065 µM
Cc1cc(=O)n2nc(-c3cccc(O)c3)c(-c3ccccc3)c2[nH]1 | 12.2 | 92% |  | IC50 (HCT-116): 75 µM; IC50 (cells): 7.65 µM
COc1ccc(-c2c(Nc3cnccn3)[nH]c3c(C4=CCCCC4)c(-c4ccccc4)nn3c2=O)cc1 | 0.028 | 95% |  | IC50 (HCT-116): 0.409 µM; IC50 (cells): 0.016 µM
COc1ccc(-c2c(Nc3ccccn3)[nH]c3c(-c4ccccc4)c(-c4ccccc4)nn3c2=O)cc1 | 0.007 | 85% | 0.13 | IC50 (HCT-116): 0.793 µM; IC50 (cells): 0.025 µM
Cc1cc(=O)n2nc(-c3cccc(F)c3)c(-c3ccccc3)c2[nH]1 | 1.9 | 76% |  | 
Cc1cc(=O)n2nc(-c3ccco3)c(-c3ccccc3)c2[nH]1 | 1.5 | 65% |  | 
Cc1cc(=O)n2nc(-c3ccccc3)c(-c3ccco3)c2[nH]1 | 3.66 | 90% |  | 
O=c1c(-c2ccc(O)cc2)c(Nc2cc[nH]n2)[nH]c2c(-c3ccccc3)c(-c3ccccc3)nn12 | 0.007 | 93% | 0.26 | IC50 (HCT-116): 0.527 µM
Cc1c(-c2ccc3ncccc3c2)c(=O)n2nc(-c3ccccc3)c(-c3ccccc3)c2n1C | 0.12 | 61% |  | fraction unbound [5]: 0.009; fraction unbound [14]: 0.009
O=c1c(-c2ccc3ncccc3c2)c(Nc2cc[nH]n2)[nH]c2c(-c3ccccc3)c(-c3ccccc3)nn12 | 0.007 | 94% | 0.49 | IC50 (HCT-116): 0.522 µM
Cc1[nH]c2c(-c3ccccc3)c(-c3ccccc3)nn2c(=O)c1-c1ccc(O)cc1 | 0.033 | 93% | 0.54 | 
O=c1cc(Nc2cc[nH]n2)[nH]c2c(-c3ccccc3)c(-c3ccccc3)nn12 | 0.27 | 88% |  | 
Cc1cc(=O)n2nc(-c3ccccc3)c(-c3ccccc3)c2[nH]1 | 1.5 | 69% |  | Kd [15]: 70 µM; IC50 [16]: 1.5 µM
CCOC(=O)c1nnc(Nc2[nH]c3c(-c4ccccc4)c(-c4ccccc4)nn3c(=O)c2-c2ccc3ncccc3c2)o1 | 0.004 | 88% | 0.7 | 
COc1ccc(-c2c(Nc3cc[nH]n3)[nH]c3c(C4=CCCCC4)c(-c4ccccc4)nn3c2=O)cc1 | 0.005 | 96% | 0.56 | IC50 (HCT-116): 0.08 µM; IC50 (cells): 0.021 µM
Cc1cc(=O)n2nc(C3=CCCCC3)c(-c3ccccc3)c2[nH]1 |  |  |  | IC50 ([1]; sf9): Not Active
Cc1cc(=O)n2nc(-c3nccs3)c(-c3ccccc3)c2[nH]1 | 78.8 | 63% |  | 
O=c1c(-c2ccc3ncccc3c2)c(Nc2cc[nH]n2)[nH]c2c(C3=CCCCC3)c(-c3ccccc3)nn12 | 0.004 | 92% | 0.55 | IC50 (HCT-116): 0.073 µM; IC50 (cells): 0.018 µM
CC(=O)Nc1cc(=O)n2nc(-c3ccccc3)c(-c3ccccc3)c2[nH]1 | 4.11 | 85% |  | 
CCc1cc(=O)n2nc(-c3ccccc3)c(-c3ccccc3)c2[nH]1 | 3.66 | 54% |  | 
CCOC(=O)n1ccc(Nc2[nH]c3c(-c4ccccc4)c(-c4ccccc4)nn3c(=O)c2-c2ccc(OC)cc2)n1 | 0.011 | 93% | 0.51 | IC50 (HCT-116): 0.43 µM; IC50 (cells): 0.015 µM
COc1ccc(-c2c(Nc3cc[nH]n3)[nH]c3c(-c4ccccc4)c(-c4ccccc4)nn3c2=O)cc1 | 0.013 | 94% | 0.36 | IC50 (HCT-116): 892 µM; IC50 (cells): 0.008 µM
O=c1cc(Nc2ccccc2)[nH]c2c(-c3ccccc3)c(-c3ccccc3)nn12 | 16.6 | 70% |  | 
Cc1cc(=O)n2nc(C)c(-c3ccccc3)c2[nH]1 |  |  |  | IC50 [16]: 620 µM
Cc1cc(=O)n2nc(-c3ccccc3)c(C3CCCC3)c2[nH]1 | 0.68 | 88% |  | 
Nc1cc(=O)n2nc(-c3ccccc3)c(-c3ccccc3)c2[nH]1 |  |  |  | IC50 ([1]; sf9): Not Active

Now from value to compound, other results behind:

IC50 ([1]; read-out: IC50) [µM] | inhibition [2] | hepatic extraction ratio [3] | Structure (SMILES) | other results
1.31 | 95% |  | Cc1[nH]c2c(N3CCCCC3)c(-c3ccccc3)nn2c(=O)c1-c1cn[nH]c1 | 
0.15 | 93% |  | Cc1[nH]c2c(N3CCCCC3)c(-c3ccccc3)nn2c(=O)c1-c1ccccc1 | 
0.66 | 59% |  | Cc1cc(=O)n2nc(-c3ccccc3)c(C3CCCCC3)c2[nH]1 | 
0.008 | 93% | 0.83 | Cc1[nH]c2c(N3CCCCC3)c(-c3ccccc3)nn2c(=O)c1-c1ccc2c(c1)OCO2 | 
0.159 | 96% |  | Cc1[nH]c2c(C3=CCCC3)c(-c3ccccc3)nn2c(=O)c1-c1ccc2ncccc2c1 | 
0.025 | 96% |  | Cc1[nH]c2c(C3=CCCCC3)c(-c3ccccc3)nn2c(=O)c1-c1ccc2ncccc2c1 | 
0.083 | 94% | 0.75 | Cc1[nH]c2c(N3CCCCC3)c(-c3ccccc3)nn2c(=O)c1-c1ccc2[nH]c(N)nc2c1 | 
0.045 | 92% | 0.79 | Cc1[nH]c2c(N3CCCCC3)c(-c3ccccc3)nn2c(=O)c1-c1ccc2[nH]cnc2c1 | 
1.14 | 84% |  | Cc1cc(=O)n2nc(-c3ccccc3)c(C3=CCCC3)c2[nH]1 | IC50 (HCT-116): 82 µM; IC50 (cells): 0.588 µM
0.052 | 95% | 0.88 | Cc1[nH]c2c(N3CCCCC3)c(-c3ccccc3)nn2c(=O)c1-c1ccc2ncccc2c1 | 
0.158 | 85% |  | Cc1[nH]c2c(N3CCCCC3)c(-c3ccccc3)nn2c(=O)c1-c1cscn1 | 
0.057 | 91% |  | Cc1[nH]c2c(N3CCCCC3)c(-c3ccccc3)nn2c(=O)c1-c1ccc(O)cc1 | fraction unbound [5]: 0.001; IC50 (cells): 0.1 µM; fraction unbound [14]: 0.0009
0.102 | 66% |  | Cc1c(-c2ccc(O)cc2)c(=O)n2nc(-c3ccccc3)c(N3CCCCC3)c2n1C | fraction unbound [5]: 0.0154; fraction unbound [14]: 0.0154
0.26 | 85% |  | Cc1cc(=O)n2nc(-c3ccccc3)c(C3=CCCCC3)c2[nH]1 | solubility [6]: < 0.5 µM; IC50 (HCT-116): 72 µM; IC50 (cells): 0.106 µM; solubility [13]: < 0.5 µM
0.26 | 86% |  | Cc1cc(=O)n2nc(-c3ccccc3)c(N3CCCCC3)c2[nH]1 | solubility [6]: 61 µM (≈ 18.8 µg/mL); solubility [13]: 13 µM (≈ 4.01 µg/mL)
0.066 | 93% | 0.66 | Cc1[nH]c2c(C3CCCCC3)c(-c3ccccc3)nn2c(=O)c1-c1ccc2ncccc2c1 | 
0.16 | 91% |  | Cc1[nH]c2c(N3CCCCC3)c(-c3ccccc3)nn2c(=O)c1-c1ccncc1 | 
